Experiment [1] concerns Rattus norvegicus. Briefly: Antiallergic activity in egg albumin-sensitized Sprague-Dawley rat assessed as inhibition of passive cutaneous anaphylaxis compound administered ip 5 mins prior to egg albumin and Evans blue dye challenge. In kind it is functional. The following applies: for ED50: read-out: ID50 (the source's name); for minimal effective dose: read-out: MED. The essentials:
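Antibody from egg albumin/B. pertussis-sensitized rats was injected intradermally in the mid-dorsal region, then 24 h allowed. Drug was given ip, then iv egg albumin plus Evans blue. Weal size and intensity were scored against untreated controls. Initial doses were 50 or 25 mg/kg, then 10, 5, 2.5 and 1.25 mg/kg, with n = 6 per group. MED was the lowest significant ip dose (p ≤ 0.05, Student's t). ID50 was reported with 95% confidence limits.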

Experiment [2] deals with Rattus norvegicus. As to the kind of experiment: Antiallergic activity in egg albumin-sensitized Sprague-Dawley rat assessed as inhibition of passive cutaneous anaphylaxis at 25 to 50 mg/kg, po administered 15 mins prior to egg albumin and Evans blue dye challenge. Format: functional, organism-based. The essentials: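 Rats were passively sensitized by intradermal mid-dorsal injection of antibody. The antibody came from rats sensitized to egg albumin with Bordetella pertussis adjuvant, and sensitivity developed over 24 h. Compound was given orally before iv egg albumin plus Evans blue. Blue weal size and intensity were compared with untreated rats to give percent inhibition.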

In experiment [3] the test system is Rattus norvegicus. As to the kind of experiment: Antiallergic activity in egg albumin-sensitized Sprague-Dawley rat assessed as inhibition of passive cutaneous anaphylaxis compound administered prior to egg albumin and Evans blue dye challenge. The following applies: read-out: MED.

The structures appear in SMILES notation. Calls of active or inactive are those of the source. The calls are words filed in the database; no cut-off is given here. Some results are limits rather than exact numbers.

Take `O=C([O-])c1cc(=O)c2c(OCC(O)COc3cccc4oc(C(=O)[O-])cc(=O)c34)cccc2o1.[Na+].[Na+]` [CROMOLYN SODIUM]: the ED50 in the experiment on Rattus norvegicus [1] was 2.6 mg/kg. For the same molecule, the inhibition entry in the experiment with Rattus norvegicus [2] was “inactive”.
Take `O=C(O)c1cc(=O)c2ccccc2[nH]1` [TRANSTORINE]: the minimal effective dose in the experiment on Rattus norvegicus [1] worked out at 50 mg/kg. Also, the inhibition result in the experiment with Rattus norvegicus [2] was “inactive”.
On to `O=C(O)c1cc(=O)c2cccc(Sc3ccccc3)c2[nH]1`, for which, in the experiment on Rattus norvegicus [1], the minimal effective dose amounted to 25 mg/kg. In addition, the inhibition entry in the experiment on Rattus norvegicus [2] is “inactive”.
As for `COC(=O)c1cc(=O)c2cc(C(C)=O)ccc2[nH]1`, the inhibition entry with Rattus norvegicus [2] was “inactive”.
Take `O=C(O)c1cc(=O)c2ccc3c(c2[nH]1)C(=O)c1ccccc1-3`: the ED50 in the experiment with Rattus norvegicus [1] came to 2.8 mg/kg. In addition, in the experiment on Rattus norvegicus [2], the inhibition entry was “inactive”.
As to `O=C(O)c1cc(=O)c2cc([S+]([O-])c3ccccc3)ccc2[nH]1` (stereo not given), the minimal effective dose with Rattus norvegicus [1] was 25 mg/kg. In addition, the inhibition entry in the experiment with Rattus norvegicus [2] was “inactive”.
As to `O=C(O)c1cc(=O)c2ccc(Sc3ccccc3)cc2[nH]1`, the minimal effective dose in the experiment on Rattus norvegicus [1] is > 25 mg/kg. In the experiment on Rattus norvegicus [2], the inhibition result was “inactive”.
As for `COC(=O)c1cc(=O)c2cccc(C(=O)c3ccccc3)c2[nH]1`, the inhibition result with Rattus norvegicus [2] was “inactive”.
Consider `COC(=O)c1cc(=O)c2cc(Cl)cc(C(=O)c3ccccc3)c2[nH]1`, for which the inhibition result in the experiment with Rattus norvegicus [2] is “inactive”.
For `O=C(O)c1cc(=O)c2cccc(S(=O)(=O)c3ccccc3)c2[nH]1`, in the experiment with Rattus norvegicus [1], the minimal effective dose amounted to 10 mg/kg. Further, the inhibition entry with Rattus norvegicus [2] is “inactive”.
`COC(=O)c1cc(=O)c2cccc(S(=O)(=O)c3ccccc3)c2[nH]1`: the inhibition entry with Rattus norvegicus [2] was “inactive”.
`COC(=O)c1cc(=O)c2ccc(C(C)=O)cc2[nH]1`: in the experiment with Rattus norvegicus [2], the inhibition result is “inactive”.
Consider `COC(=O)c1cc(=O)c2ccc3c(c2[nH]1)C(=O)c1ccccc1-3`, for which the inhibition result with Rattus norvegicus [2] was “inactive”.
Turning to `CC(=O)c1ccc2[nH]c(C(=O)O)cc(=O)c2c1`, the minimal effective dose in the experiment on Rattus norvegicus [1] turned out to be 25 mg/kg. Also, the inhibition result in the experiment on Rattus norvegicus [2] is “inactive”.
As to `COC(=O)c1cc(=O)c2cc(Sc3ccccc3)ccc2[nH]1`, the inhibition entry in the experiment on Rattus norvegicus [2] was “inactive”.
With `COC(=O)c1cc(=O)c2cccc(C(C)=O)c2[nH]1`, the minimal effective dose with Rattus norvegicus [3] amounted to 25 mg/kg.
For `O=C(c1ccccc1)c1ccc2c(=O)cc(C(=O)O)[nH]c2c1`, the minimal effective dose with Rattus norvegicus [1] was determined as 25 mg/kg. For the same molecule, the inhibition entry in the experiment with Rattus norvegicus [2] is “inactive”.
As for `O=C(O)c1cc(=O)c2cc(Sc3ccccc3)ccc2[nH]1`, in the experiment with Rattus norvegicus [1], the minimal effective dose is > 50 mg/kg. Moreover, the inhibition entry in the experiment on Rattus norvegicus [2] is “inactive”.
`COC(=O)c1cc(=O)c2cc([S+]([O-])c3ccccc3)ccc2[nH]1` (stereo not given): in the experiment with Rattus norvegicus [2], the inhibition result is “inactive”.
Turning to `CC(=O)c1cccc2c(=O)cc(C(=O)O)[nH]c12`, the minimal effective dose in the experiment with Rattus norvegicus [1] amounted to 25 mg/kg. Further, the inhibition entry in the experiment with Rattus norvegicus [2] is “inactive”.
For `O=C(O)c1cc(=O)c2cccc(C(=O)c3ccccc3)c2[nH]1`, the minimal effective dose in the experiment with Rattus norvegicus [1] stood at 25 mg/kg. In the experiment on Rattus norvegicus [2], the inhibition result was “inactive”.
Taken in the same sequence, the figures for `O=C(O)c1cc(=O)c2ccc3c(c2[nH]1)-c1ccccc1C3=O` were > 25 mg/kg and “inactive”.
Regarding `O=C(O)c1cc(=O)c2ccc(S(=O)(=O)c3ccccc3)cc2[nH]1`, the minimal effective dose in the experiment with Rattus norvegicus [1] was > 25 mg/kg. For the same molecule, the inhibition result in the experiment with Rattus norvegicus [2] is “inactive”.
Take `COC(=O)c1cc(=O)c2ccc3c(c2[nH]1)-c1ccccc1C3=O`: the inhibition result in the experiment with Rattus norvegicus [2] is “inactive”.
Consider `COC(=O)c1cc(=O)c2ccc(Sc3ccccc3)cc2[nH]1`, for which the inhibition entry in the experiment with Rattus norvegicus [2] is “inactive”.
On to `COC(=O)c1cc(=O)c2cc(S(=O)(=O)c3ccccc3)ccc2[nH]1`, for which the inhibition result in the experiment with Rattus norvegicus [2] is “inactive”.
Turning to `Cc1ccc(C(=O)c2cccc3c(=O)cc(C(=O)O)[nH]c23)cc1`, in the experiment on Rattus norvegicus [1], the minimal effective dose amounted to 25 mg/kg. Besides, the inhibition entry in the experiment on Rattus norvegicus [2] is “inactive”.
Regarding `COC(=O)c1cc(=O)c2ccc(S(=O)(=O)c3ccccc3)cc2[nH]1`, in the experiment with Rattus norvegicus [2], the inhibition result is “inactive”.
Take `O=C(c1ccccc1)c1ccc2[nH]c(C(=O)[O-])cc(=O)c2c1.[Na+]`: in the experiment on Rattus norvegicus [1], the minimal effective dose worked out at 10 mg/kg. Further, the inhibition entry in the experiment with Rattus norvegicus [2] is “inactive”.
With `COC(=O)c1cc(=O)c2cccc(Sc3ccccc3)c2[nH]1`, the inhibition result in the experiment on Rattus norvegicus [2] is “inactive”.
On the same count and under the same terms, the same measure for `COC(=O)c1cc(=O)c2ccc(C(=O)c3ccccc3)cc2[nH]1`: “inactive”.
Consider `CC(=O)c1ccc2c(O)cc(C(=O)O)nc2c1`, for which the minimal effective dose in the experiment with Rattus norvegicus [1] came out at 10 mg/kg. Further, in the experiment with Rattus norvegicus [2], the inhibition result is “inactive”.
For the molecule `COC(=O)c1cc(=O)c2cccc(C(=O)c3ccc(C)cc3)c2[nH]1`, in the experiment with Rattus norvegicus [2], the inhibition entry was “inactive”.
On to `O=C(O)c1cc(=O)c2cc(S(=O)(=O)c3ccccc3)ccc2[nH]1`, for which the minimal effective dose with Rattus norvegicus [1] was > 25 mg/kg. In addition, the inhibition entry in the experiment on Rattus norvegicus [2] was “inactive”.
On to `COC(=O)c1cc(=O)c2cc(C(=O)c3ccccc3)ccc2[nH]1`, for which the inhibition entry with Rattus norvegicus [2] was “inactive”.
Consider `O=C(O)c1cc(=O)c2cc(Cl)cc(C(=O)c3ccccc3)c2[nH]1`, for which the minimal effective dose with Rattus norvegicus [1] stood at 50 mg/kg. In addition, the inhibition result with Rattus norvegicus [2] is “inactive”.
